{"data": "Experimental data collected from several papers", "note": "Compare with care: the assays were run in different laboratories."}
{"SMILES": "O=[N+]([O-])NC(=S)NN=Cc1ccc(Br)cc1", "tested on": "Leishmania major", "test": "parasite growth, MTT", "setting": "72 h, promastigote", "measurement": "IC50", "result": "433 µM"}
{"SMILES": "CC[C@H](C)[C@H](NC(=O)[C@@H]1CCCN1C(=O)[C@H](CCC(=O)O)NC(=O)[C@H](CC(C)C)NC(=O)[C@@H](N)C(C)C)C(=O)N[C@@H](CC(C)C)C(=O)N[C@@H](Cc1c[nH]cn1)C(=O)N[C@@H](CO)C(=O)N[C@H](C(=O)O)[C@@H](C)OP(=O)(O)O", "tested on": "HeLa", "test": "cell growth or viability, MTT", "setting": "72 h", "measurement": "IC50", "result": "0.82 µM"}
{"SMILES": "Nc1ccn([C@@H]2O[C@H](COCc3ccccc3)[C@@H](OCc3ccccc3)[C@H](OCc3ccccc3)[C@H]2I)c(=O)n1", "tested on": "Japanese encephalitis virus", "test": "viral replication, inhibitor, ELISA", "test system": "Vero", "measurement": "IC50", "result": "> 20 µM"}
{"SMILES": "O=[N+]([O-])NC(=S)NN=Cc1ccc(F)cc1", "tested on": "Leishmania major", "test": "parasite growth", "test system": "J774.A1", "setting": "72 h, intracellular, amastigote", "measurement": "IC50", "result": "76.4 µM"}
{"SMILES": "CN[C@H](CC(C)C)C(=O)N[C@H]1C(=O)N[C@@H](CC(N)=O)C(=O)N[C@H]2C(=O)N[C@H]3C(=O)N[C@H](C(=O)N[C@H](C(=O)O)c4cc(O)cc(O)c4-c4cc3ccc4O)[C@H](O)c3ccc(c(Cl)c3)Oc3cc2cc(c3O[C@@H]2O[C@H](CO)[C@@H](O)[C@H](O)[C@H]2O[C@H]2C[C@](C)(N)[C@H](O)[C@H](C)O2)Oc2ccc(cc2Cl)[C@H]1O", "tested on": "Enterococcus faecalis", "test": "microbial growth", "test system": "VRE", "setting": "drug-resistant strain", "measurement": "MIC", "result": "64 µg/mL"}
{"SMILES": "Cc1ccc(C=NNC(=S)N[N+](=O)[O-])cc1", "tested on": "Leishmania major", "test": "parasite growth, MTT", "setting": "72 h, promastigote", "measurement": "IC50", "result": "346 µM"}
{"SMILES": "O=c1[nH]c(=O)n([C@@H]2O[C@H](COCc3ccccc3)[C@@H](OCc3ccccc3)[C@H](OCc3ccccc3)[C@H]2I)cc1F", "tested on": "Japanese encephalitis virus", "test": "viral replication, inhibitor, ELISA", "test system": "Vero", "measurement": "IC50", "result": "4.98 µM"}
{"SMILES": "C#Cc1cccc(O)c1C=NNC(=O)c1ccc(COC)cc1", "tested on": "Aspergillus fumigatus", "test": "microbial growth", "setting": "48 h, pH 6.5", "measurement": "MIC80", "result": "> 16 µg/mL"}
{"SMILES": "C[S+]([O-])CCCCN=C=S (stereo not drawn)", "tested on": "HDFa", "test": "cell growth or viability, MTT", "setting": "24 h", "measurement": "IC50", "result": "49.8 µM"}
{"SMILES": "C#Cc1cccc(C=NNC(=O)c2ccc(Br)cc2)c1O", "tested on": "Aspergillus fumigatus", "test": "microbial growth", "setting": "48 h, pH 6.5", "measurement": "MIC80", "result": "4 µg/mL"}
{"SMILES": "N.N.[Cl][Pt][Cl]", "tested on": "SU-DHL-6", "test": "cell growth or viability, ATP luminescence", "setting": "10 µM, 72 h", "measurement": "inhibition", "result": "100%"}
{"SMILES": "C#Cc1ccc(O)c(C=NNC(=O)c2ccc(Br)cc2Br)c1", "tested on": "Aspergillus fumigatus", "test": "microbial growth", "setting": "48 h, pH 6.5", "measurement": "MIC80", "result": "2 µg/mL"}
{"SMILES": "N#C[Se]Cc1cc(=O)oc2cc(O)ccc12", "tested on": "HeLa", "test": "cell growth or viability, SRB", "measurement": "GI50", "result": "20 µM"}
{"SMILES": "C#Cc1ccc(O)c(C=NNC(=O)c2ccc(COC)cc2)c1", "tested on": "Aspergillus fumigatus", "test": "microbial growth", "setting": "48 h, pH 6.5", "measurement": "MIC80", "result": "1 µg/mL"}
{"SMILES": "N#C[Se]CCCCOc1ccc2c(-c3ccccc3)cc(=O)oc2c1", "tested on": "HeLa", "test": "cell growth or viability, SRB", "measurement": "GI50", "result": "23 µM"}
